Drawing on ChEMBL document CHEMBL2424622, “Development of amino-pyrimidine inhibitors of c-Jun N-terminal kinase (JNK): kinase profiling guided optimization of a 1,2,3-benzotriazole lead” (Bioorg Med Chem Lett, 2013), this text covers inhibition for six compounds.

Some results are limits rather than exact numbers.

The target in assay [1] is Tyrosine-protein kinase Fyn (Homo sapiens) (UniProt P06241). Briefly: Competitive binding affinity to FYN (unknown origin) at 10 uM in presence of ATP relative to control. The procedure, abridged: (§1)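 In vitro ATP-site competition binding assay, part of profiling against a diverse panel of 128 kinases. Each compound was tested at a single concentration of 10 µM. Kinome selectivity was summarized as S15 selectivity scores.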

The target of assay [2] is Vascular endothelial growth factor receptor 3 (Homo sapiens) (UniProt P35916). As to the kind of experiment: Competitive binding affinity to FLT4 (unknown origin) at 10 uM in presence of ATP relative to control. The procedure, abridged:
as §1

In assay [3] the target is Epidermal growth factor receptor (Homo sapiens) (UniProt P00533). Briefly: Competitive binding affinity to EGFR (unknown origin) at 10 uM in presence of ATP relative to control.
The target in assay [4] is Casein kinase I isoform gamma-2 (Homo sapiens) (UniProt P78368). Briefly: Competitive binding affinity to CSNK1G2 (unknown origin) at 10 uM in presence of ATP relative to control.
Chain of Casein kinase I isoform gamma-2 (Homo sapiens) (P78368 whole entry, looked up, canonical isoform): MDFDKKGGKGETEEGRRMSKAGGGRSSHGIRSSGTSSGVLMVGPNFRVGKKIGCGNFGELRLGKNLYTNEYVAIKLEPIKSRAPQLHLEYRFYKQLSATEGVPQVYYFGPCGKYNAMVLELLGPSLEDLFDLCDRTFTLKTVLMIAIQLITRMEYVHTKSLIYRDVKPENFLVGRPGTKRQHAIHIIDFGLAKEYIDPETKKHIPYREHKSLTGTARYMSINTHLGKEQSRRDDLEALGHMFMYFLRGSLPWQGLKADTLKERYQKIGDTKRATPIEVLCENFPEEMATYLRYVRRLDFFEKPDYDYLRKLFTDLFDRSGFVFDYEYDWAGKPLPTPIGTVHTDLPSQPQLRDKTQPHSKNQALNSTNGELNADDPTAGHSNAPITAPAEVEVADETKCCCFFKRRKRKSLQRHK
For assay [5], the target named is Cyclin-dependent kinase 5 (Homo sapiens) (UniProt Q00535). As to the kind of experiment: Competitive binding affinity to CDK5 (unknown origin) at 10 uM in presence of ATP relative to control.
The target of assay [6] is Calcium/calmodulin-dependent protein kinase kinase 2 (Homo sapiens) (UniProt Q96RR4). As to the kind of experiment: Competitive binding affinity to CAMKK2 (unknown origin) at 10 uM in presence of ATP relative to control.
Chain of Calcium/calmodulin-dependent protein kinase kinase 2 (Homo sapiens) (Q96RR4 2-588 limits assumed): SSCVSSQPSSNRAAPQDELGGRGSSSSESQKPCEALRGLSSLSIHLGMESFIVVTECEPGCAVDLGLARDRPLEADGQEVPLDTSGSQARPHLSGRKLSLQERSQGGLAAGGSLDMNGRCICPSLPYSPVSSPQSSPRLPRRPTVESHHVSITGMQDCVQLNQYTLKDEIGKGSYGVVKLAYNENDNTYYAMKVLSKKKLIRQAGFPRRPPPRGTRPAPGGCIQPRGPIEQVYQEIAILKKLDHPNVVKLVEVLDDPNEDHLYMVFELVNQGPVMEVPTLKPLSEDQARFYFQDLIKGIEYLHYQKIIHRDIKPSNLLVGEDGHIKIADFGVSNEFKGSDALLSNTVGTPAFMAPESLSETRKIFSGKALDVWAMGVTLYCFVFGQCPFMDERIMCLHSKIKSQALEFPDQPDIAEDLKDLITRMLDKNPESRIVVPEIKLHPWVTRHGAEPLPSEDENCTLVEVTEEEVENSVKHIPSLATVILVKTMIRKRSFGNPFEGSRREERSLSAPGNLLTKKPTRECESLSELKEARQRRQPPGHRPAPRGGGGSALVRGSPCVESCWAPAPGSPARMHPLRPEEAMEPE
Assay [7] has as its target Calcium/calmodulin-dependent protein kinase type II subunit beta (Homo sapiens) (UniProt Q13554). Briefly: Competitive binding affinity to CAMK2B (unknown origin) at 10 uM in presence of ATP relative to control.
Assay [8] deals with Tyrosine-protein kinase Blk (Homo sapiens) (UniProt P51451). Briefly: Competitive binding affinity to BLK (unknown origin) at 10 uM in presence of ATP relative to control.
Chain of Tyrosine-protein kinase Blk (Homo sapiens) (P51451 2-505 limits assumed): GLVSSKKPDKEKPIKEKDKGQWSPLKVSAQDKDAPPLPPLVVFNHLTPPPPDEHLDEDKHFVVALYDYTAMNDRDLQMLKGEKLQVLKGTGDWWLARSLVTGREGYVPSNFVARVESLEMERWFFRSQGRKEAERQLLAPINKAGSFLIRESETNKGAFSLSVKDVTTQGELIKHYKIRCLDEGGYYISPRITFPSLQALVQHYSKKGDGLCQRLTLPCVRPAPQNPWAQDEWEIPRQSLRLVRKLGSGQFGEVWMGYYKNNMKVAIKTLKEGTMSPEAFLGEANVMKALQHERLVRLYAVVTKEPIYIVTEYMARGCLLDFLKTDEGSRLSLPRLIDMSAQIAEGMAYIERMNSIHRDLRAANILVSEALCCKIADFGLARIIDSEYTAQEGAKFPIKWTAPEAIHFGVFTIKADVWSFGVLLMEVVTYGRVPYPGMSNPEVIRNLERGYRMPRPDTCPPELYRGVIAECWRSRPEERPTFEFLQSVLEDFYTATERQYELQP
In assay [9] the target is Tyrosine-protein kinase ABL2 (Homo sapiens) (UniProt P42684). As to the kind of experiment: Competitive binding affinity to ABL2 (unknown origin) at 10 uM in presence of ATP relative to control.
Chain of Tyrosine-protein kinase ABL2 (Homo sapiens) (P42684 whole entry): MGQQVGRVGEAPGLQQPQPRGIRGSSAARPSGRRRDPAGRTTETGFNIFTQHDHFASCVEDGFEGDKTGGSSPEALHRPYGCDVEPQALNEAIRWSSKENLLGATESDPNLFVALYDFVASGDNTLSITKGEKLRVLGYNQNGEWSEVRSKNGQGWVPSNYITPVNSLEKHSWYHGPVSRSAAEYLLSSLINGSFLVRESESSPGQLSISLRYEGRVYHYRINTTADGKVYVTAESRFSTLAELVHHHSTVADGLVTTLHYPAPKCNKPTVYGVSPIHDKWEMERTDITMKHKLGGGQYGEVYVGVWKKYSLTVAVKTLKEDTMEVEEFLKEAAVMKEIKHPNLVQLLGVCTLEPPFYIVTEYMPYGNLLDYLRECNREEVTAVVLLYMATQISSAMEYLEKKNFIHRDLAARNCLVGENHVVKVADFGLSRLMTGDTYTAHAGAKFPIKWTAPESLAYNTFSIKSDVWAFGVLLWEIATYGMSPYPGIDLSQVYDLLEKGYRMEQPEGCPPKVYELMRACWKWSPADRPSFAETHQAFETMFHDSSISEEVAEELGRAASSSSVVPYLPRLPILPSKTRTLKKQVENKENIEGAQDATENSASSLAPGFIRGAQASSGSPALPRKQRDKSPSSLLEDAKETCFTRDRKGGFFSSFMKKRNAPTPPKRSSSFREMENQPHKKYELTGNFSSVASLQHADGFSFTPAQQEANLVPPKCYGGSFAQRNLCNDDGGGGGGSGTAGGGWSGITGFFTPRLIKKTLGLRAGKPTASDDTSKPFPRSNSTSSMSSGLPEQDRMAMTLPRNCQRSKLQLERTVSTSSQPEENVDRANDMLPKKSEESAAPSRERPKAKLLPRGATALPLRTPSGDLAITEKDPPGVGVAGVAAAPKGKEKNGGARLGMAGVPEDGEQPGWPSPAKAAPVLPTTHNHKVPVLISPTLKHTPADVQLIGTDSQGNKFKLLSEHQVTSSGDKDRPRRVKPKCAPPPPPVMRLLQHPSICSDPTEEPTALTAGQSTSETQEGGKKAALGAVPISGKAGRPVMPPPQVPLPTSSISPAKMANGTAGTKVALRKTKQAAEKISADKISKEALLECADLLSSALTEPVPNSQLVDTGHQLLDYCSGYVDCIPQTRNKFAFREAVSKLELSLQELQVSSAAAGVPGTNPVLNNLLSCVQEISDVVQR
Assay [10] has as its target T1, Tyrosine-protein kinase TXK (Homo sapiens) (UniProt P42681).
T1 sequence (whole entry): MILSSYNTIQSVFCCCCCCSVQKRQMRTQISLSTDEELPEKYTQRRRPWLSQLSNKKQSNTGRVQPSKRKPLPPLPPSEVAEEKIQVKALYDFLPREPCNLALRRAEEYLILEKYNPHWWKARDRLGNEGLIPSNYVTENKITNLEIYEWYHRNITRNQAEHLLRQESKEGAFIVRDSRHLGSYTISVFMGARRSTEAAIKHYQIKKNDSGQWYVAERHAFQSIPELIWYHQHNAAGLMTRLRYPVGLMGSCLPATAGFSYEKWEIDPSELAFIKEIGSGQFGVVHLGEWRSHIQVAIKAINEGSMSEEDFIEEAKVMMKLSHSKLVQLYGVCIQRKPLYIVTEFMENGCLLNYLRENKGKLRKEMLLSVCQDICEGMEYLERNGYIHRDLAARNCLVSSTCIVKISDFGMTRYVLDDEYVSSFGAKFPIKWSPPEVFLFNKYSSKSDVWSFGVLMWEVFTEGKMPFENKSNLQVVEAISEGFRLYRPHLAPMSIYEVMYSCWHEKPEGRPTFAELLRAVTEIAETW
Briefly: Competitive binding affinity to TXK (unknown origin) at 10 uM in presence of ATP relative to control. The method in brief:
(§2)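 In vitro ATP-site competition binding assay across a diverse panel of 128 kinases, with compound tested at a single concentration. Kinase selectivity scores (S15) were calculated from the panel profiles.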

For assay [11], the target named is High affinity nerve growth factor receptor (Homo sapiens) (UniProt P04629). As to the kind of experiment: Competitive binding affinity to TRKA (unknown origin) at 10 uM in presence of ATP relative to control. The method in brief: as §2
Chain of High affinity nerve growth factor receptor (Homo sapiens) (P04629 33-796 limits assumed): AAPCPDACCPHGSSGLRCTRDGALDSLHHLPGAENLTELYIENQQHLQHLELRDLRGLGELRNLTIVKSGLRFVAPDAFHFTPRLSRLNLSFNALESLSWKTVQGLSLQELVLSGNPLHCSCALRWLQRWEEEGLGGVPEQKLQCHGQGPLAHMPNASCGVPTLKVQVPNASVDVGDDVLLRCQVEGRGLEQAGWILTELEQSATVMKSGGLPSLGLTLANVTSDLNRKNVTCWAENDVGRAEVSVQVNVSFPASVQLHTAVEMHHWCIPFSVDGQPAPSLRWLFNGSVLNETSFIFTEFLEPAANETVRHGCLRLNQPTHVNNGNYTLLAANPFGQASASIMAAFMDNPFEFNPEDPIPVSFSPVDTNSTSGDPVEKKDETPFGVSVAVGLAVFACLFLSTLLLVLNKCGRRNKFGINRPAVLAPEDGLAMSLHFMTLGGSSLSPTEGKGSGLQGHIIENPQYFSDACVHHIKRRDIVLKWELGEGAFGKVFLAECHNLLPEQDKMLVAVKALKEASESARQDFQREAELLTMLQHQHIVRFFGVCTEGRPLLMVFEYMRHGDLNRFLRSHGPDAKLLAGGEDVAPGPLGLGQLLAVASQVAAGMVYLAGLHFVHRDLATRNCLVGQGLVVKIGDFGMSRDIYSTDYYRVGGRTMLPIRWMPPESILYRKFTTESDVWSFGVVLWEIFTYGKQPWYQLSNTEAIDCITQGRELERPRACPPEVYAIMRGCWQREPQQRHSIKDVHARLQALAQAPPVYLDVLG
For assay [12], the target named is T2, Membrane-associated tyrosine- and threonine-specific cdc2-inhibitory kinase (Homo sapiens) (UniProt Q99640).
T2 sequence (whole entry): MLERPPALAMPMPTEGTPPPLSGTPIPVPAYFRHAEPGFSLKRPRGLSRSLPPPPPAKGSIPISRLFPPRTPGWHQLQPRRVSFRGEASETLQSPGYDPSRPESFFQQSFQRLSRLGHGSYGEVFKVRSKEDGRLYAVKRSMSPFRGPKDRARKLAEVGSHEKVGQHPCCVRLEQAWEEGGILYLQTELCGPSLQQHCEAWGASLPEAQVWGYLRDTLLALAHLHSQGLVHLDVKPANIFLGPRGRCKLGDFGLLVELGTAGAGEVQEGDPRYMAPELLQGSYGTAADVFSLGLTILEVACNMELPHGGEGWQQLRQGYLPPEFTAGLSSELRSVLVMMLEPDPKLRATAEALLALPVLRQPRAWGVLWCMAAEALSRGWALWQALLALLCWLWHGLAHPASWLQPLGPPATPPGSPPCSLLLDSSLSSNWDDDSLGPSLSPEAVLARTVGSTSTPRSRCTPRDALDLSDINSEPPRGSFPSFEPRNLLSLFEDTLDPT
As to the kind of experiment: Competitive binding affinity to PKMYT1 (unknown origin) at 10 uM in presence of ATP relative to control. The method in brief: as §2

Assay [13] addresses cAMP-dependent protein kinase catalytic subunit alpha (Homo sapiens) (UniProt P17612). Briefly: Competitive binding affinity to PKAC-alpha (unknown origin) at 10 uM in presence of ATP relative to control. The procedure, abridged: as §2
In assay [14] the target is Serine/threonine-protein kinase pim-2 (Homo sapiens) (UniProt Q9P1W9). Briefly: Competitive binding affinity to PIM2 (unknown origin) at 10 uM in presence of ATP relative to control. The procedure, abridged: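 In vitro ATP-site competition binding assay across a diverse panel of 128 kinases, with each compound tested at a single concentration. Kinase binding is expressed relative to control.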

Assay [15] addresses Phosphorylase b kinase gamma catalytic chain, skeletal muscle/heart isoform (Homo sapiens) (UniProt Q16816). Briefly: Competitive binding affinity to PHKG1 (unknown origin) at 10 uM in presence of ATP relative to control. The method in brief:
as §2

For assay [16], the target named is Serine/threonine-protein kinase PAK 6 (Homo sapiens) (UniProt Q9NQU5). Briefly: Competitive binding affinity to PAK6 (unknown origin) at 10 uM in presence of ATP relative to control. The method in brief: as §2

Chain of Vascular endothelial growth factor receptor 3 (Homo sapiens) (P35916 whole entry): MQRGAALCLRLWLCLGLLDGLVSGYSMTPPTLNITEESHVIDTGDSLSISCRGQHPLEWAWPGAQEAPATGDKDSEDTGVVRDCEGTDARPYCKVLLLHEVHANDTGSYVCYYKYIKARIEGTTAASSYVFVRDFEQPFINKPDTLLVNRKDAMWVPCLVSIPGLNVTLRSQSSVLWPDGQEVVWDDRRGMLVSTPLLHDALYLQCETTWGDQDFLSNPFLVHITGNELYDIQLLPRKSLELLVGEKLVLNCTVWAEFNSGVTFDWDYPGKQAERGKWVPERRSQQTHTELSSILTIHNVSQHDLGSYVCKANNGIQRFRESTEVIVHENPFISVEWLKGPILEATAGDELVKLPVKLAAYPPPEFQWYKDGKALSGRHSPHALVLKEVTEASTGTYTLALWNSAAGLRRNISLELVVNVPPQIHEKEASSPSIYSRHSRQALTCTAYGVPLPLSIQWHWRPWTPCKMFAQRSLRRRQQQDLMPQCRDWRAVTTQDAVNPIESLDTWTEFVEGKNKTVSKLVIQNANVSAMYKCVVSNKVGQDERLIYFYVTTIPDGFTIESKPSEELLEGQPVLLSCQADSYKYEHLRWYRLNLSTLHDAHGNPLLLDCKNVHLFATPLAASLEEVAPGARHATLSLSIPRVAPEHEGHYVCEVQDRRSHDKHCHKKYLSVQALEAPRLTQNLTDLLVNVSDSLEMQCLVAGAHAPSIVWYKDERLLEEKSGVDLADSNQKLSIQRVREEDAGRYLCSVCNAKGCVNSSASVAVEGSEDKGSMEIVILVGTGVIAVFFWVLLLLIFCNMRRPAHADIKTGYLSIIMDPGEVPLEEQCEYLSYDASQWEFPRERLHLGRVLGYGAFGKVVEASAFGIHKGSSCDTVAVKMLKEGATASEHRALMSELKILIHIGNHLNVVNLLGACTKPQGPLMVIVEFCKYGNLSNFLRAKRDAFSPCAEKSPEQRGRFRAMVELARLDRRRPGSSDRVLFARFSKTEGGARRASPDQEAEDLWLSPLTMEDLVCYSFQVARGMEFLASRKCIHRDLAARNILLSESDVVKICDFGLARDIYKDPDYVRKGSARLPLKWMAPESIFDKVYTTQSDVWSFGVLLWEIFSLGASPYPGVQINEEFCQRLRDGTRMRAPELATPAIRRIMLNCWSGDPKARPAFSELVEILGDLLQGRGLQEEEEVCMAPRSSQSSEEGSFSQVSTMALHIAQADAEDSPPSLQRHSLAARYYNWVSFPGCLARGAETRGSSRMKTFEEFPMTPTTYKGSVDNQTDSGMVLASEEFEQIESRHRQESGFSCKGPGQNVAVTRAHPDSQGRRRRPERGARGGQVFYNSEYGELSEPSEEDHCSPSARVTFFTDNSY

As to `O=C([C@H]1CC[C@H](Nc2nccc(-n3nnc4ccccc43)n2)CC1)N1CCOCC1`, the inhibition in [1] is 81%; in assay [2], < 50%; in [3], < 50%; in [4], 76%; in [5], < 50%; in assay [6] it was 75%. The inhibition in assay [7] is < 50%; in assay [8], 93%; in assay [9], < 50%; in assay [10], < 50%; in [11], < 50%; in assay [12], < 50%. Moreover, the inhibition in assay [13] is < 50%; in assay [14], 78%; in assay [15] it was < 50%; in assay [16] it was < 50%.

Take `O[C@H]1CC[C@H](Nc2nccc(-n3ccc4ccccc43)n2)CC1`: the inhibition in assay [1], in [2], in [3], in assay [4], in assay [5] and in [6] was < 50% in each case. Also, the inhibition was 80% in [7]; < 50% in assay [8]; < 50% in [9]; < 50% in assay [10]; < 50% in assay [11]; < 50% in assay [12]. The inhibition is < 50% in assay [13], 86% in [14], < 50% in assay [15] and < 50% in assay [16].

`O[C@H]1CC[C@H](Nc2nccc(-n3ncc4ccccc43)n2)CC1`: the inhibition in assay [1] was < 50%; in assay [2], < 50%; in assay [3], < 50%; in assay [4], < 50%; in assay [5] it was < 50%; in [6] it was 65%. The inhibition in assay [7] was 87%; in assay [8], < 50%; in [9] it was < 50%; in [10] it was < 50%; in assay [11] it was < 50%; in assay [12] it was < 50%. Further, the inhibition in assay [13] is < 50%; in assay [14], 99%; in assay [15] it was < 50%; in assay [16] it was < 50%.

With `O[C@H]1CC[C@H](Nc2nccc(-c3n[nH]c4ccccc34)n2)CC1`, the inhibition in [1] was 77%; in assay [2], 87%; in [3], < 50%; in [4], 74%; in assay [5], 95%; in assay [6], 84%. In addition, the inhibition is 88% in [7]; 92% in assay [8]; < 50% in assay [9]; < 50% in assay [10]; 99% in [11]; 89% in [12]. Also, the inhibition was < 50% in [13], 100% in [14], 77% in [15] and 86% in assay [16].

`N[C@H]1CC[C@H](Nc2nccc(-n3nnc4ccccc43)n2)CC1`: the inhibition is 80% in [1]; < 50% in [2]; < 50% in assay [3]; 100% in assay [4]; 90% in [5]; 86% in [6]. The inhibition in assay [7] is < 50%; in assay [8] it was 99%; in assay [9], 89%; in [10] it was < 50%; in [11], < 50%; in [12], < 50%. Also, the inhibition in assay [13] is < 50%; in assay [14] it was 99%; in assay [15], 93%; in assay [16], < 50%.

As to `O[C@H]1CC[C@H](Nc2nccc(-n3nnc4ccccc43)n2)CC1`, the inhibition in assay [1] is < 50%; in assay [2] it was < 50%; in assay [3], < 50%; in assay [4] it was 50%; in assay [5], 74%; in assay [6], 72%. Besides, the inhibition in assay [7] was 67%; in assay [8] it was 88%; in [9] it was < 50%; in [10], < 50%; in [11] it was < 50%; in assay [12], < 50%. Further, the inhibition in assay [13] is < 50%; in [14], 98%; in assay [15] it was < 50%; in assay [16] it was < 50%.

By inhibition is commonly meant the relative decrease from the control value, in per cent.
